Active and inactive are the calls of the source. The rule behind the calls is not given here.
Columns and labels:
[1] = molecular target: T1, Bromodomain-containing protein 4 (Homo sapiens, UniProt O60885); assay: Inhibition of biotinylated H4 K5,8,12,16Ac peptide binding to GST-tagged BRD4 bromodomain1 (unknown origin) at 100 uM measured after 60 mins by AlphaScreen assay relative to control
Summary of the method: (§1)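 AlphaScreen proximity assay measuring binding of the tetra-acetylated (K5,8,12,16Ac) biotinylated histone H4 peptide to recombinant BRD4 BD1 or BD2. Buffer was 50 mM HEPES with BSA, at 1% DMSO in the 10X compound dilutions. Compound, bromodomain, peptide and histidine-conjugated acceptor beads were incubated 60 min at room temperature. Streptavidin donor beads were then added for 30 min in the dark, and the endpoint Alpha signal read. Inhibition taken at 100 µM, mean of three independent experiments.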

[2] = molecular target: T1, Bromodomain-containing protein 4; assay: Inhibition of biotinylated H4 K5,8,12,16Ac peptide binding to GST-tagged BRD4 bromodomain2 (unknown origin) at 100 uM measured after 60 mins by AlphaScreen assay relative to control; summary of the method: as §1
[3] = Antifibrotic activity against human LX2 cells assessed as reduction in cell growth measured after 48 hrs by MTT assay; type: functional, cell-based; conditions: LX-2, 48 h
Summary of the method: (§2)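 Cells grown at 37 °C in 5% CO2. MCF-7, A549 and HT-29 cells were kept in RPMI 1640 with 10% FBS and pen/strep. HepG2, A375, NRK-49F and LX-2 cells were kept in high-glucose DMEM with 10% FBS and pen/strep. HLF-1 cells were kept in DMEM/F-12 (1:1) with 10% FBS. Cells seeded for exponential growth, exposed to a concentration range for 48 h, then MTT added for 4 h at 37 °C. Formazan dissolved in DMSO, absorbance read at 490 nm, IC50 fitted.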

[4] = molecular target: T1, Bromodomain-containing protein 4; assay: Inhibition of biotinylated H4 K5,8,12,16Ac peptide binding to GST-tagged BRD4 bromodomain1 (unknown origin) measured after 60 mins by AlphaScreen assay
A549 = assay: Antiproliferative activity against human A549 cells assessed as reduction in cell growth measured after 48 hrs by MTT assay; type: functional, cell-based; conditions: A549, 48 h; summary of the method: as §2
HT-29 = assay: Antiproliferative activity against human HT-29 cells assessed as reduction in cell growth measured after 48 hrs by MTT assay; type: functional, cell-based; conditions: HT-29, 48 h; summary of the method: as §2
HepG2 = assay: Antiproliferative activity against human HepG2 cells assessed as reduction in cell growth measured after 48 hrs by MTT assay; type: functional, cell-based; conditions: HepG2, 48 h; summary of the method: as §2
A-375 [5] = assay: Antiproliferative activity against human A375 cells assessed as reduction in cell growth measured after 48 hrs by MTT assay; type: functional, cell-based; conditions: A-375, 48 h; summary of the method: as §2
MCF7 = assay: Antiproliferative activity against human MCF7 cells assessed as reduction in cell growth measured after 48 hrs by MTT assay; type: functional, cell-based; conditions: MCF7, 48 h; summary of the method: as §2
[6] = Antifibrotic activity against human HLF1 cells assessed as reduction in cell growth measured after 48 hrs by MTT assay; type: functional, cell-based; conditions: HLF1, 48 h; summary of the method: as §2
NRK-49F = assay: Antifibrotic activity against rat NRK-49F cells assessed as reduction in cell growth measured after 48 hrs by MTT assay; type: functional, cell-based; summary of the method: as §2
A-375 [7] = assay: Induction of apoptosis in human A375 cells at 10 uM measured after 24 hrs by Annexin V-FITC/propidium iodide staining based fluorescence microscopic analysis; type: functional, cell-based
L02 = assay: Cytotoxicity against human LO2 cells assessed as reduction in cell growth measured after 24 hrs by MTT assay; type: cell-based; conditions: L02, 24 h
[8] = molecular target: T1, Bromodomain-containing protein 4; assay: Inhibition of BRD4 in human A375 cells assessed as reduction in c-MYC protein expression measured after 24 hrs by Western blot analysis; type: cell-based
Summary of the method: (§3)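 Cells (2.5 × 10^5 per well; A375 for c-Myc, HLF-1 for collagen I) were treated for 24 h and lysed on ice. Lysate was clarified at 12,000g for 15 min at 4 °C and protein measured by BCA. 20–40 µg was run on SDS-PAGE and blotted to PVDF, then blocked in 5% milk. Primary antibodies (c-Myc or collagen I, β-actin loading control) overnight, secondary antibody 1 h, fluorescent detection.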

[9] = Selectivity index, ratio of IC50 for cytotoxicity against human LO2 cells to IC50 for antifibrotic activity against human LX2 cells
[10] = molecular target: T1, Bromodomain-containing protein 4; assay: Inhibition of BRD4 in human HLF1 cells assessed as reduction in collagen-1 protein expression measured after 24 hrs by Western blot analysis; type: cell-based; summary of the method: as §3
[11] = molecular target: T1, Bromodomain-containing protein 4; assay: Inhibition of BRD4 in human HLF1 cells assessed as reduction in collagen-1 mRNA expression at 1 uM measured after 24 hrs by RT-PCR analysis; type: cell-based
Summary of the method: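 HLF-1 cells (2.5 × 10^5 per well) were treated for 24 h. Total RNA was extracted, reverse-transcribed to cDNA, and collagen I transcript measured by quantitative RT-PCR.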

SMILES | inhibition [1] [%] | inhibition [2] [%] | IC50 [3] [µM] | IC50 [4] [µM] | IC50 (A549) [µM] | IC50 (HT-29) [µM] | IC50 (HepG2) [µM] | IC50 (A-375 [5]) [µM] | IC50 (MCF7) [µM] | IC50 [6] [µM] | IC50 (NRK-49F) [µM] | Activity (A-375 [7]) | IC50 (L02) [µM] | inhibition [8] | Ratio IC50 [9] | inhibition [10] | inhibition [11]
Cc1noc(C)c1Cn1c(=O)nc(-c2ccccc2)c2c3c(sc21)CC(C)(C)CC3 | 86.6 | 44.9 | > 300 | – | – | – | – | – | – | – | – | – | – | – | – | – | –
CC(C)(C)C1CCc2c(sc3c2c(-c2ccccc2)nc(=O)n3Cc2cnc(Cl)s2)C1 (configuration not stated) | – | 28.3 | 4.2 | 22.7 | 31.9 | 54.4 | 2.4 | 14.7 | > 100 | 7.6 | 6 | – | – | – | – | – | –
Cc1noc(C)c1Cn1c(=O)nc(-c2ccc(Cl)cc2)c2c3c(sc21)CC(C(C)(C)C)CC3 (configuration not stated) | – | 23.4 | 10.4 | 2.4 | 66.5 | 33.8 | 26.4 | 13.6 | 78.3 | 18.9 | 26.3 | – | – | – | – | – | –
Cc1noc(C)c1Cn1c(=O)nc(-c2ccccc2)c2c3c(sc21)CCCCC3 | 84.4 | 81.2 | 140 | – | – | – | – | – | – | – | – | – | – | – | – | – | –
CCc1c(C)sc2c1c(-c1ccccc1)nc(=O)n2Cc1c(C)noc1C | 9.5 | 17.8 | > 300 | – | – | – | – | – | – | – | – | – | – | – | – | – | –
CC(=O)C(C)n1c(=O)nc(-c2ccccc2)c2c3c(sc21)CCCC3 (configuration not stated) | 30 | 13.6 | > 300 | – | – | – | – | – | – | – | – | – | – | – | – | – | –
COc1ccc(-c2nc(=O)n(Cc3cnc(Cl)s3)c3sc4c(c23)CCC(C(C)(C)C)C4)cc1 (configuration not stated) | – | 57.2 | 12.4 | 18.5 | 95.1 | 98 | 14.5 | 6.5 | > 100 | 14.6 | 11.2 | – | – | – | – | – | –
COc1ccc(-c2nc(=O)n(Cc3c(C)noc3C)c3sc4c(c23)CCN(C(C)C)C4)cc1 | 82.9 | 66.6 | 101 | – | – | – | – | – | – | – | – | – | – | – | – | – | –
Cc1noc(C)c1Cn1c(=O)nc(-c2ccccc2)c2c3c(sc21)CC(C(C)(C)C)CC3 (configuration not stated) | – | 41.2 | 21.6 | 8.2 | 29.6 | 20.1 | 10.9 | 8 | > 100 | 21.3 | 23.1 | – | – | – | – | – | –
Cc1noc(C)c1Cn1c(=O)nc(-c2ccccc2)c2c3c(sc21)CCCC3 | 46.4 | 26.2 | 114 | – | – | – | – | – | – | – | – | – | – | – | – | – | –
Cc1noc(C)c1Cn1c(=O)nc(-c2ccc(F)cc2)c2c3c(sc21)CC(C(C)(C)C)CC3 (configuration not stated) | – | 33.2 | 17.3 | 3.6 | 49.9 | 10.7 | 63.7 | 14.2 | 33.3 | 14.5 | 23.3 | – | – | – | – | – | –
COc1cc(OC)c2c(=O)[nH]c(-c3cc(C)c(OCCO)c(C)c3)nc2c1 [APABETALONE] | – | – | 79.7 | – | 53.1 | 236 | 103 | 241 | > 300 | 52 | 42 | inactive | > 100 | – | – | – | –
Cc1noc(C)c1Cn1c(=O)nc(-c2ccccc2Cl)c2c3c(sc21)CC(C(C)(C)C)CC3 (configuration not stated) | – | 39.5 | 11.3 | 1.6 | 16.6 | 19.2 | 30 | 11.1 | 69.2 | 12 | 17.2 | – | – | – | – | – | –
Cc1noc(C)c1Cn1c(=O)nc(-c2ccc(Cl)cc2)c2c3c(sc21)CC(c1ccccc1)CC3 (configuration not stated) | – | 15.1 | 28.8 | 6 | – | – | – | – | – | – | – | – | – | – | – | – | –
COC(=O)c1ccc(-c2nc(=O)n(Cc3c(C)noc3C)c3sc4c(c23)CCC(C(C)(C)C)C4)cc1 (configuration not stated) | – | 49.7 | 19.6 | 1.5 | 19.3 | 17.8 | 12.8 | 8.7 | 38.6 | 6.6 | 8.1 | – | – | – | – | – | –
CC(C)(C)C1CCc2c(sc3c2c(-c2ccccc2)nc(=O)n3Cc2ncccn2)C1 (configuration not stated) | 70.4 | 66.6 | 152 | – | – | – | – | – | – | – | – | – | – | – | – | – | –
Cc1noc(C)c1COc1nc(-c2ccc(Cl)c(Cl)c2)c2c3c(sc2n1)CC(C(C)(C)C)CC3 (configuration not stated) | 32.6 | 9.3 | > 300 | – | – | – | – | – | – | – | – | – | – | – | – | – | –
Cc1noc(C)c1Cn1c(=O)nc(-c2cccc(Cl)c2)c2c3c(sc21)CC(C(C)(C)C)CC3 (configuration not stated) | – | 52.3 | 15.3 | 3.1 | 18.9 | 19.7 | 3.6 | 15.9 | 25.7 | 12.8 | 8.5 | – | – | – | – | – | –
COC(=O)C1CCc2c(sc3c2c(-c2ccccc2)nc(=O)n3Cc2c(C)noc2C)C1 (configuration not stated) | 19 | 9 | > 300 | – | – | – | – | – | – | – | – | – | – | – | – | – | –
CC(=O)Cn1c(=O)nc(-c2ccccc2)c2c3c(sc21)CCCC3 | 23.7 | 17.2 | > 300 | – | – | – | – | – | – | – | – | – | – | – | – | – | –
CNC(=O)Cn1c(=O)nc(-c2ccccc2)c2c3c(sc21)CCCC3 | 38.5 | 3.1 | > 300 | – | – | – | – | – | – | – | – | – | – | – | – | – | –
CC(C)(C)C1CCc2c(sc3c2c(-c2ccc(Cl)cc2)nc(=O)n3Cc2cnc(Cl)s2)C1 (configuration not stated) | – | – | > 300 | – | – | – | – | – | – | – | – | – | – | – | – | – | –
Cc1noc(C)c1Cn1c(=O)nc(-c2ccc(Cl)c(Cl)c2)c2c3c(sc21)CC(C(C)(C)C)CC3 (configuration not stated) | – | 29.9 | 9.1 | 0.56 | 24.5 | 19.4 | 14.5 | 4.9 | 16.6 | 13.6 | 16 | Active | 33.2 | Dose-dependent effect | 3.6 | Dose-dependent effect | Active
Cc1noc(C)c1Cn1c(=O)nc(-c2ccccc2)c2c3c(sc21)CCC3 | 23 | 19.8 | > 300 | – | – | – | – | – | – | – | – | – | – | – | – | – | –
COc1ccc(-c2nc(=O)n(Cc3c(C)noc3C)c3sc4c(c23)CCC(C(C)(C)C)C4)cc1 (configuration not stated) | – | 42.2 | 12.9 | 11.4 | 18.9 | 13 | 15.1 | 14.2 | 10.4 | 14.1 | 22.2 | – | – | – | – | – | –
Cc1sc2c(c1C)C(c1ccc(Cl)cc1)=N[C@@H](CC(=O)OC(C)(C)C)c1nnc(C)n1-2 | – | – | 28.6 | – | 13.1 | 19.6 | 11.3 | 7.5 | 38 | 20.4 | 21.1 | Active | 54.2 | – | – | – | –
Cn1c(=O)nc(-c2ccccc2)c2c3c(sc21)CCCC3 | 42.6 | 66.2 | > 300 | – | – | – | – | – | – | – | – | – | – | – | – | – | –
O=c1nc(-c2ccc(Cl)cc2)c2c3c(sc2n1Cc1cnc(Cl)s1)CC(c1ccccc1)CC3 (configuration not stated) | 44.9 | 14.5 | 98.2 | – | – | – | – | – | – | – | – | – | – | – | – | – | –

— ChEMBL document CHEMBL4392838, “Binding pocket-based design, synthesis and biological evaluation of novel selective BRD4-BD1 inhibitors” (Bioorg Med Chem, 2019)
